Data as given in ChEMBL document CHEMBL1124384, “Deaminoteicoplanin and its derivatives. Synthesis, antibacterial activity, and binding strength to Ac-D-Ala-D-Ala” (J Med Chem, 1989).
In brackets after ≈: the same amount, converted by molar mass.

Columns and labels:
[1] = system: Staphylococcus aureus; assay: Minimal inhibitory concentration of compound against Staphylococcus aureus Tour in an inoculum of 10e6 cfu/mL; type: functional
How it was run: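 Twofold microtiter broth dilution in Iso-sensitest broth, with the inoculum raised to 10⁶ cfu/mL. After 18–24 h at 37 °C, MIC was read as the lowest concentration giving no visible growth.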

[2] = system: Staphylococcus aureus; assay: Minimal inhibitory concentration of compound against Staphylococcus aureus Tour; type: functional
How it was run: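 Broth MIC by 2-fold serial dilution in microtiter format, in Iso-sensitest broth, with a final inoculum of about 10⁴ cfu/mL. Plates were incubated 18–24 h at 37 °C. MIC was taken as the lowest concentration with no visible growth.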

[3] = system: Staphylococcus epidermidis; assay: Minimal inhibitory concentration of compound against […] ATCC 12228; type: functional
[4] = system: Streptococcus pyogenes; assay: Minimal inhibitory concentration of compound against Streptococcus pyogenes C203; type: functional
How it was run: (§1)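 Streptococci were tested by 2-fold broth microdilution in Todd-Hewitt broth, with a final inoculum of about 10⁴ cfu/mL. After 18–24 h at 37 °C, MIC was read as the lowest concentration with no visible growth.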

[5] = system: Staphylococcus aureus; assay: Minimal inhibitory concentration of compound against Staphylococcus aureus Tour determined in iso-sensitest broth supplemented with 30% bovine serum and an inoculum of 10e4 cfu/mL
[6] = system: Streptococcus pneumoniae; assay: Minimal inhibitory concentration of compound against Streptococcus pneumoniae UC41; type: functional; how it was run: as §1
[7] = system: Enterococcus faecalis; assay: Minimal inhibitory concentration of compound against Streptococcus faecalis AACC7080; type: functional
How it was run: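 For S. faecalis, 2-fold dilution MIC in a microtiter system using Iso-sensitest broth and a final inoculum of about 10⁴ cfu/mL. Incubation was 18–24 h at 37 °C. The endpoint was the lowest concentration without visible growth.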

[8] = Association constant for compound at 31 degree C was determined; type: ADME
How it was run: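 UV difference spectroscopy at 31 °C. Antibiotic at 25 μM in 10% methanol/0.02 M sodium citrate buffer, pH 5, sat in sample and reference cells (4-cm path). Ac-D-Ala-D-Ala was added from a 4 mM stock to the sample cell, with buffer added to the reference. The absorbance change was read at 282–285 nm. K_A came from Scatchard plots, with antibiotic concentration set by UV at 279 nm.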

| SMILES | MIC [1] [µg/mL] | MIC [2] [µg/mL] | MIC [3] [µg/mL] | MIC [4] [µg/mL] | MIC [5] [µg/mL] | MIC [6] [µg/mL] | MIC [7] [µg/mL] | KA [8] [M⁻¹] |
| --- | --- | --- | --- | --- | --- | --- | --- | --- |
| N[C@H]1C(=O)N[C@@H]2Cc3ccc(c(Cl)c3)Oc3cc4cc(c3O)Oc3ccc(cc3Cl)[C@@H](O)[C@@H]3NC(=O)[C@H](NC(=O)[C@@H]4NC(=O)[C@@H](NC2=O)c2cc(O)cc(c2)Oc2cc1ccc2O)c1ccc(O)c(c1)-c1c(O)cc(O)cc1[C@@H](C(=O)NC1CN2CCC1CC2)NC3=O (stereo partly specified) | 0.12 (≈ 0.0918 µM) | 0.12 (≈ 0.0918 µM) | 0.06 (≈ 0.0459 µM) | 0.06 (≈ 0.0459 µM) | 0.5 (≈ 0.383 µM) | 0.06 (≈ 0.0459 µM) | 0.12 (≈ 0.0918 µM) | – |
| CC(=O)N[C@@H]1[C@H](O[C@@H]2c3ccc(c(Cl)c3)Oc3cc4cc(c3O)Oc3ccc(cc3Cl)C[C@H]3NC(=O)[C@H](N)c5ccc(O)c(c5)Oc5cc(O)cc(c5)[C@H](NC3=O)C(=O)N[C@H]4C(=O)N[C@H]3C(=O)N[C@@H]2C(=O)N[C@H](C(=O)O)c2cc(O)cc(O[C@H]4O[C@H](CO)[C@@H](O)[C@@H](O)[C@@H]4O)c2-c2cc3ccc2O)O[C@@H](CO)[C@@H](O)[C@@H]1O | 0.5 (≈ 0.32 µM) | 0.25 (≈ 0.16 µM) | 0.25 (≈ 0.16 µM) | 0.5 (≈ 0.32 µM) | 0.5 (≈ 0.32 µM) | 0.5 (≈ 0.32 µM) | 2 (≈ 1.28 µM) | – |
| CC(=O)N[C@@H]1[C@H](O[C@@H]2c3ccc(c(Cl)c3)Oc3cc4cc(c3O)Oc3ccc(cc3Cl)C[C@H]3NC(=O)[C@H](N)c5ccc(O)c(c5)Oc5cc(O)cc(c5)[C@H](NC3=O)C(=O)N[C@H]4C(=O)N[C@H]3C(=O)N[C@@H]2C(=O)N[C@H](C(=O)O)c2cc(O)cc(O)c2-c2cc3ccc2O)O[C@@H](CO)[C@@H](O)[C@@H]1O | 0.25 (≈ 0.178 µM) | 0.5 (≈ 0.357 µM) | 0.12 (≈ 0.0856 µM) | 0.5 (≈ 0.357 µM) | 0.5 (≈ 0.357 µM) | 1 (≈ 0.713 µM) | 1 (≈ 0.713 µM) | – |
| CN(C)CCCNC(=O)[C@H]1NC(=O)[C@H]2NC(=O)[C@H](NC(=O)[C@@H]3NC(=O)[C@H]4NC(=O)[C@@H](Cc5ccc(c(Cl)c5)Oc5cc3cc(c5O)Oc3ccc(cc3Cl)[C@H]2O)NC(=O)[C@H](N)c2ccc(O)c(c2)Oc2cc(O)cc4c2)c2ccc(O)c(c2)-c2c(O)cc(O)cc21 | 0.12 (≈ 0.0935 µM) | 0.06 (≈ 0.0468 µM) | 0.016 (≈ 0.0125 µM) | 0.06 (≈ 0.0468 µM) | 0.25 (≈ 0.195 µM) | 0.06 (≈ 0.0468 µM) | 0.12 (≈ 0.0935 µM) | – |
| O=C1Cc2ccc(O)c(c2)Oc2cc(O)cc(c2)[C@@H]2NC(=O)[C@@H](Cc3ccc(c(Cl)c3)Oc3cc4cc(c3O)Oc3ccc(cc3Cl)[C@@H](O)[C@@H]3NC(=O)[C@H](NC(=O)[C@@H]4NC2=O)c2ccc(O)c(c2)-c2c(O)cc(O)cc2[C@@H](C(=O)O)NC3=O)N1 | 0.25 (≈ 0.211 µM) | 0.12 (≈ 0.101 µM) | 0.25 (≈ 0.211 µM) | 0.06 (≈ 0.0507 µM) | 1 (≈ 0.845 µM) | 0.06 (≈ 0.0507 µM) | 0.12 (≈ 0.101 µM) | 11000 |
| CC(=O)N[C@@H]1[C@H](O[C@@H]2c3ccc(c(Cl)c3)Oc3cc4cc(c3O)Oc3ccc(cc3Cl)C[C@H]3NC(=O)Cc5ccc(O)c(c5)Oc5cc(O)cc(c5)[C@H](NC3=O)C(=O)N[C@H]4C(=O)N[C@H]3C(=O)N[C@@H]2C(=O)N[C@H](C(=O)O)c2cc(O)cc(O[C@H]4O[C@H](CO)[C@@H](O)[C@@H](O)[C@@H]4O)c2-c2cc3ccc2O)O[C@@H](CO)[C@@H](O)[C@@H]1O | 8 (≈ 5.16 µM) | 2 (≈ 1.29 µM) | 1 (≈ 0.645 µM) | 4 (≈ 2.58 µM) | 16 (≈ 10.3 µM) | 4 (≈ 2.58 µM) | 4 (≈ 2.58 µM) | – |
| CCCCCCCCCC(=O)N[C@@H]1[C@H](Oc2c3cc4cc2Oc2ccc(cc2Cl)[C@@H](O[C@@H]2O[C@@H](CO)[C@@H](O)[C@H](O)[C@@H]2NC(C)=O)[C@@H]2NC(=O)[C@H](NC(=O)[C@@H]4NC(=O)[C@H]4NC(=O)[C@@H](Cc5ccc(c(Cl)c5)O3)NC(=O)Cc3ccc(O)c(c3)Oc3cc(O)cc4c3)c3ccc(O)c(c3)-c3c(O[C@H]4O[C@H](CO)[C@@H](O)[C@@H](O)[C@@H]4O)cc(O)cc3[C@@H](C(=O)N(C)C)NC2=O)O[C@@H](CO)[C@@H](O)[C@@H]1O | 1 (≈ 0.529 µM) | 0.12 (≈ 0.0634 µM) | 0.12 (≈ 0.0634 µM) | 0.12 (≈ 0.0634 µM) | 4 (≈ 2.11 µM) | 0.12 (≈ 0.0634 µM) | 0.25 (≈ 0.132 µM) | 200000 |
